Results on 22 compounds are retold here after ChEMBL document CHEMBL2016577, “Preparation, antibacterial evaluation and preliminary structure-activity relationship (SAR) study of benzothiazol- and benzoxazol-2-amine derivatives” (Bioorg Med Chem Lett, 2012).

Values after ≈ are worked out from the molar mass of the structure shown. A value given as a limit tells only on which side of the number the result lay.

What is called MIC is the lowest concentration found to suppress growth. A high value points to weaker potency. What is called IC50 is the concentration that inhibits the measured activity by half. A low value points to higher potency.

The subject of series [1] is Staphylococcus aureus. The series can be described thus: Antibacterial activity against Staphylococcus aureus ATCC 25923 after 16 hrs by broth microdilution method. As to conditions: ATCC 25923, 16 h. Type of series: functional.
Series [2] concerns Enterococcus faecalis. The series can be described thus: Antibacterial activity against Enterococcus faecalis ATCC 29212 after 16 hrs by broth microdilution method. As to conditions: ATCC 29212, 16 h. Type of series: functional. (In general: Broth dilution looks for growth in wells or tubes with falling amounts of substance.)
Series [3] has as its system Escherichia coli. The series can be described thus: Antibacterial activity against Escherichia coli ATCC 29425 after 16 hrs by broth microdilution method. It counts as functional. The conditions noted are these: ATCC 29425, 16 h.
Series [4] concerns Staphylococcus aureus. The series can be described thus: Antibacterial activity against methicillin-susceptible Staphylococcus aureus after 16 hrs by broth microdilution method. Type of series: functional. The procedure, abridged: (§1)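 Clinical isolates, including strains resistant to common antimicrobials, tested by the standard broth dilution method. The read-out is the minimum inhibitory concentration in μg/mL. Each value is representative of three independent determinations.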

In series [5] the test system is Staphylococcus aureus. The series can be described thus: Antibacterial activity against methicillin-resistant Staphylococcus aureus after 16 hrs by broth microdilution method. Type of series: functional. An outline of the steps: as §1
The test system of series [6] is Streptococcus pneumoniae. The series can be described thus: Antibacterial activity against penicillin-susceptible Streptococcus pneumoniae after 16 hrs by broth microdilution method. It counts as functional.
For series [7], the system named is Streptococcus pneumoniae. The series can be described thus: Antibacterial activity against penicillin-resistant Streptococcus pneumoniae after 16 hrs by broth microdilution method. Type of series: functional. The procedure, abridged: as §1
For series [8], the system named is Enterococcus faecalis. The series can be described thus: Antibacterial activity against vancomycin-susceptible Enterococcus faecalis after 16 hrs by broth microdilution method. Type of series: functional.
In series [9] the test system is Enterococcus faecalis. The series can be described thus: Antibacterial activity against vancomycin-resistant Enterococcus faecalis after 16 hrs by broth microdilution method. It counts as functional. The procedure, abridged:
as §1

Series [10] has as its system Enterococcus faecium. The series can be described thus: Antibacterial activity against vancomycin-susceptible Enterococcus faecium after 16 hrs by broth microdilution method. Type of series: functional. The procedure, abridged:
as §1

In series [11] the test system is Enterococcus faecium. The series can be described thus: Antibacterial activity against vancomycin-resistant Enterococcus faecium after 16 hrs by broth microdilution method. Type of series: functional. An outline of the steps: as §1
The test system of series [12] is Escherichia coli. The series can be described thus: Antibacterial activity against Escherichia coli clinical isolate after 16 hrs by 2-fold microdilution method. It counts as functional.
The test system of the next series is HEK293. The series can be described thus: Cytotoxicity against human HEK293 cells after 48 hrs by MTT assay. Type of series: cell-based. The conditions noted are these: HEK293, 48 h. An outline of the steps:
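Standard MTT assay in Human Embryonic Kidney 293 cells, with 64 μg/mL as the top concentration tested. IC50 came from three independent experiments.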

The next series addresses Albumin (Bos taurus, UniProt P02769). The series can be described thus: Binding affinity to bovine serum albumin BY HPLC analysis. Type of series: ADME. The conditions noted are these: cattle, isolated protein. The procedure, abridged: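 Compound was incubated with BSA standard solution and the bound fraction separated by centrifugal ultrafiltration. Free compound was quantified by HPLC. Binding degree = (Cb–Ca)/Cb, where Cb and Ca are the compound concentrations before and after interaction with BSA.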

The nature of series [13]: Cytotoxicity against human HEK293 cells at 64 ug/ml after 48 hrs by MTT assay. It counts as cell-based. As to conditions: read-out: INH. An outline of the steps: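 HEK293 cells were exposed to compound at 64 μg/mL and assessed by standard MTT. Inhibitory rate was recorded across three independent experiments.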
(Tetrazolium assays rely on reduction of a dye to a coloured formazan, in cell work by metabolically active cells.)

Albumin, sequence (P02769 whole entry): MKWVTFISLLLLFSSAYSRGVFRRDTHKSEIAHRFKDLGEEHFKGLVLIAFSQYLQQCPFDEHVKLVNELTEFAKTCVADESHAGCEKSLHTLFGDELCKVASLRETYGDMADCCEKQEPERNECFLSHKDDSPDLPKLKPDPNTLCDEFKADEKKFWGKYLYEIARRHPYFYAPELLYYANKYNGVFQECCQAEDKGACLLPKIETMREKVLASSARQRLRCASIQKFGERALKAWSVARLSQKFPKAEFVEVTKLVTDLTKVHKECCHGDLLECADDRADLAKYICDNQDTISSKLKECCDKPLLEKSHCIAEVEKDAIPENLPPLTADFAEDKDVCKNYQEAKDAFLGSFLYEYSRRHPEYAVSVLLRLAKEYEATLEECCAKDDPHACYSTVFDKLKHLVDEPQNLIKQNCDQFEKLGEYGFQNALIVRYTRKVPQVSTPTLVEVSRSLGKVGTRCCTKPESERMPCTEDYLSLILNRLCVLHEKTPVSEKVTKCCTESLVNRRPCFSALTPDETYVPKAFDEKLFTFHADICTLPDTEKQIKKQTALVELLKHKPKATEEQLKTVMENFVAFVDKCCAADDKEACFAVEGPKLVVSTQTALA

For `c1ccc(CNCCNc2nc3ccccc3s2)cc1`, the MIC in the series on Staphylococcus aureus [1], in the series on Enterococcus faecalis [2] and against Escherichia coli [3] was more than 64 µg/mL throughout.
For `c1ccc(CNCCCNc2nc3ccccc3s2)cc1`, the MIC against Staphylococcus aureus [1], in the series with Enterococcus faecalis [2] and against Escherichia coli [3] was more than 64 µg/mL each time.
Regarding `Clc1ccc(CNCCNc2nc3ccccc3s2)cc1`, the MIC with Staphylococcus aureus [1] is 8 µg/mL (≈ 25.2 µM); against Enterococcus faecalis [2], 32 µg/mL (≈ 101 µM); in the series with Escherichia coli [3], more than 64 µg/mL.
For `Clc1ccc(CNCCCNc2nc3ccccc3s2)cc1`, the MIC with Staphylococcus aureus [1] is 16 µg/mL (≈ 48.2 µM); against Enterococcus faecalis [2], 8 µg/mL (≈ 24.1 µM); against Escherichia coli [3], more than 64 µg/mL.
The like results for `Brc1cccc(CNCCNc2nc3ccccc3s2)c1` were, in that order, 8 µg/mL (≈ 22.1 µM), 64 µg/mL (≈ 177 µM) and 64 µg/mL (≈ 177 µM).
The corresponding values for `Brc1cccc(CNCCCNc2nc3ccccc3s2)c1` are 16 µg/mL (≈ 42.5 µM), 8 µg/mL (≈ 21.3 µM) and 32 µg/mL (≈ 85 µM).
Regarding `Oc1ccc(CNCCNc2nc3ccccc3s2)cc1`, the MIC against Staphylococcus aureus [1] is 16 µg/mL (≈ 53.4 µM); in the series on Enterococcus faecalis [2], 32 µg/mL (≈ 107 µM); against Escherichia coli [3], more than 64 µg/mL.
Regarding `Oc1ccc(CNCCCNc2nc3ccccc3s2)cc1`, the results for the MIC against Staphylococcus aureus [1], in the series with Enterococcus faecalis [2] and against Escherichia coli [3] were 16 µg/mL (≈ 51 µM), 32 µg/mL (≈ 102 µM) and more than 64 µg/mL, respectively.
The like results for `COc1ccc(CNCCNc2nc3ccccc3s2)cc1` were, in that order, 32 µg/mL (≈ 102 µM), 32 µg/mL (≈ 102 µM) and more than 64 µg/mL.
`COc1ccc(CNCCCNc2nc3ccccc3s2)cc1`: the results for the MIC in the series on Staphylococcus aureus [1], in the series on Enterococcus faecalis [2] and against Escherichia coli [3] were 64 µg/mL (≈ 195 µM), 64 µg/mL (≈ 195 µM) and more than 64 µg/mL, respectively.
`Clc1ccc(CNCCNc2nc3ccccc3s2)cc1Cl`: the MIC with Staphylococcus aureus [1] is 32 µg/mL (≈ 90.8 µM); in the series on Enterococcus faecalis [2], 64 µg/mL (≈ 182 µM); in the series on Escherichia coli [3] it was more than 64 µg/mL.
The corresponding values for `Clc1ccc(CNCCCNc2nc3ccccc3s2)cc1Cl` are 4 µg/mL (≈ 10.9 µM), 16 µg/mL (≈ 43.7 µM) and 32 µg/mL (≈ 87.4 µM).
The like results for `Clc1ccc(CNCCNc2nc3ccccc3s2)c(Cl)c1` were, in that order, 2 µg/mL (≈ 5.68 µM), 8 µg/mL (≈ 22.7 µM) and 32 µg/mL (≈ 90.8 µM).
In the case of `Clc1ccc(CNCCCNc2nc3ccccc3s2)c(Cl)c1`, the MIC against Staphylococcus aureus [1] was 8 µg/mL (≈ 21.8 µM); in the series with Enterococcus faecalis [2], 8 µg/mL (≈ 21.8 µM); in the series with Escherichia coli [3], more than 64 µg/mL.
Turning to `COc1ccc2nc(NCCCNCc3ccc(Cl)c(Cl)c3)sc2c1`, the MIC was 4 µg/mL (≈ 10.1 µM) against Staphylococcus aureus [1], 4 µg/mL (≈ 10.1 µM) in the series on Enterococcus faecalis [2] and more than 64 µg/mL in the series with Escherichia coli [3].
Turning to `Clc1ccc2nc(NCCCNCc3ccc(Cl)c(Cl)c3)sc2c1`, the MIC in the series with Staphylococcus aureus [1] amounted to 4 µg/mL (≈ 9.98 µM); in the series on Enterococcus faecalis [2] it was 2 µg/mL (≈ 4.99 µM); against Escherichia coli [3], 32 µg/mL (≈ 79.8 µM).
The like results for `Clc1ccc2sc(NCCCNCc3ccc(Cl)c(Cl)c3)nc2c1` were, in that order, 2 µg/mL (≈ 4.99 µM), 2 µg/mL (≈ 4.99 µM) and 32 µg/mL (≈ 79.8 µM).
In the case of `Fc1ccc2nc(NCCCNCc3ccc(Cl)c(Cl)c3)sc2c1`, the minimal inhibitory concentration (MIC) against Staphylococcus aureus [1] turned out to be 1 µg/mL (≈ 2.6 µM); in the series on Enterococcus faecalis [2], 2 µg/mL (≈ 5.2 µM); against Escherichia coli [3] it was 32 µg/mL (≈ 83.3 µM).
The like results for `Fc1ccc2sc(NCCCNCc3ccc(Cl)c(Cl)c3)nc2c1` were, in that order, 1 µg/mL (≈ 2.6 µM), 2 µg/mL (≈ 5.2 µM) and 32 µg/mL (≈ 83.3 µM).
As for `Fc1cc2nc(NCCCNCc3ccc(Cl)c(Cl)c3)sc2cc1F`, the minimal inhibitory concentration (MIC) against Staphylococcus aureus [1] was determined as 0.5 µg/mL (≈ 1.24 µM); against Enterococcus faecalis [2] it was 1 µg/mL (≈ 2.49 µM); with Escherichia coli [3], 32 µg/mL (≈ 79.5 µM); in the series on Staphylococcus aureus [4] it was 0.5 µg/mL (≈ 1.24 µM); in the series with Staphylococcus aureus [5], 1 µg/mL (≈ 2.49 µM); with Streptococcus pneumoniae [6], 4 µg/mL (≈ 9.94 µM). Further, the minimum inhibitory concentration (MIC) against Streptococcus pneumoniae [7] is 4 µg/mL (≈ 9.94 µM); in the series on Enterococcus faecalis [8], 1 µg/mL (≈ 2.49 µM); with Enterococcus faecalis [9], 1 µg/mL (≈ 2.49 µM); in the series on Enterococcus faecium [10] it was 2 µg/mL (≈ 4.97 µM); against Enterococcus faecium [11] it was 2 µg/mL (≈ 4.97 µM); against Escherichia coli [12], more than 64 µg/mL. The IC50 with HEK293 was more than 64 µg/mL. This compound displayed an Activity on Albumin of 1.4%. In series [13], the cytotoxicity at 48 h, 64 ug/ml is 15%.
With `CC1(C)S[C@@H]2[C@H](NC(=O)[C@H](N)c3ccccc3)C(=O)N2[C@H]1C(=O)O` [AMPICILLIN], the MIC in the series on Staphylococcus aureus [4] is 0.0625 µg/mL (≈ 0.179 µM); in the series on Staphylococcus aureus [5] it was more than 64 µg/mL; with Streptococcus pneumoniae [6], 0.125 µg/mL (≈ 0.358 µM); in the series on Streptococcus pneumoniae [7], more than 64 µg/mL; in the series on Enterococcus faecalis [8], 0.125 µg/mL (≈ 0.358 µM); with Enterococcus faecalis [9], more than 64 µg/mL. The minimal inhibitory concentration (MIC) with Enterococcus faecium [10] is 0.25 µg/mL (≈ 0.715 µM); in the series with Enterococcus faecium [11] it was more than 64 µg/mL; with Escherichia coli [12] it was 0.25 µg/mL (≈ 0.715 µM).
Consider `CO/N=C(\C(=O)N[C@@H]1C(=O)N2C(C(=O)O)=C(COC(C)=O)CS[C@H]12)c1csc(N)n1` [CEFOTAXIME], for which the MIC is 1 µg/mL (≈ 2.2 µM) in the series with Staphylococcus aureus [4]; more than 64 µg/mL in the series with Staphylococcus aureus [5]; 1 µg/mL (≈ 2.2 µM) in the series with Streptococcus pneumoniae [6]; 64 µg/mL (≈ 141 µM) in the series with Streptococcus pneumoniae [7]; 1 µg/mL (≈ 2.2 µM) with Enterococcus faecalis [8]; more than 64 µg/mL in the series with Enterococcus faecalis [9]. The MIC was 1 µg/mL (≈ 2.2 µM) with Enterococcus faecium [10], more than 64 µg/mL in the series on Enterococcus faecium [11] and 0.25 µg/mL (≈ 0.549 µM) against Escherichia coli [12].
